Measurements reported in ChEMBL document CHEMBL4184148 (Bioorg Med Chem Lett, 2017).

Tests used:
[1] = test system: Phosphatidylinositol 4,5-bisphosphate 3-kinase catalytic subunit alpha isoform (Homo sapiens), P42336 [E545A]; assay: Binding affinity to human partial length PIK3CA E545A mutant (R108 to N1068 residues) expressed in HEK293 cells at 1 uM by Kinomescan method relative to control; assay type: cell-based
[2] = biological target: Cyclin-dependent kinase 18 (Homo sapiens) (UniProt Q07002); assay: Binding affinity to wild-type human full length PCTK3 (M3 to F474 residues) expressed in Escherichia coli BL21 at 1 uM by Kinomescan method relative to control
Method in brief: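 Kinome-wide competition binding panel run by an outside provider, with each compound tested at a single concentration. Activity is read against the kinase panel.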

Aurora kinase A = biological target: T1, Aurora kinase A (Homo sapiens, UniProt O14965); assay: Inhibition of recombinant full length His-tagged human Aurora A expressed in baculovirus expression system by Z'LYTE assay
T1 sequence (O14965 whole entry): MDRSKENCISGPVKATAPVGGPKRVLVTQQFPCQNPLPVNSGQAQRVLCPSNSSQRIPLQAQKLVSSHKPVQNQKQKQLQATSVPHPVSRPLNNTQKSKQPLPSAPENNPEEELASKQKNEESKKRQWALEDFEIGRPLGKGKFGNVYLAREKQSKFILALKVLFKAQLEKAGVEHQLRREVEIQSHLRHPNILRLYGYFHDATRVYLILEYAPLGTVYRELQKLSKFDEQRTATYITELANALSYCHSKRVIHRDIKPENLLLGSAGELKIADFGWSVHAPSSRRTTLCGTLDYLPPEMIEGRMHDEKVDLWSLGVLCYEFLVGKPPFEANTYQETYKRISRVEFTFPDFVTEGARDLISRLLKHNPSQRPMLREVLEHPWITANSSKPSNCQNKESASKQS
Method in brief: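 Z'LYTE biochemical kinase assay with ATP at the Km for each kinase. IC50 determined from the assay and reported ± standard error.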

Aurora kinase B = Aurora kinase B (Homo sapiens, UniProt Q96GD4); assay: Binding affinity to wild-type human partial length AURKB (D25 to A303 residues) expressed in HEK293 cells at 1 uM by Kinomescan method relative to control; assay type: cell-based
[3] = biological target: Myosin-IIIb (Homo sapiens) (UniProt Q8WXR4); assay: Binding affinity to wild-type human partial length MYO3B (M1 to D357 residues) expressed in Escherichia coli BL21 at 1 uM by Kinomescan method relative to control
[4] = biological target: Serine/threonine-protein kinase 3 (Homo sapiens) (UniProt Q13188); assay: Binding affinity to wild-type human partial length MST2 (D17 to E318 residues) expressed in Escherichia coli BL21 at 1 uM by Kinomescan method relative to control
[5] = biological target: Phosphatidylinositol 4-phosphate 3-kinase C2 domain-containing subunit beta (Homo sapiens) (UniProt O00750); assay: Binding affinity to wild-type human partial length PIK3C2B (M1 to L1634 residues) expressed in HEK293 cells at 1 uM by Kinomescan method relative to control; assay type: cell-based
[6] = biological target: Ephrin type-B receptor 6 (Homo sapiens) (UniProt O15197); assay: Binding affinity to wild-type human partial length EPHB6 (Q634 to P948 residues) expressed in HEK293 cells at 1 uM by Kinomescan method relative to control; assay type: cell-based
[7] = biological target: Calcium/calmodulin-dependent protein kinase type 1B (Homo sapiens) (UniProt Q6P2M8); assay: Binding affinity to wild-type human partial length CAMK1B (W9 to A311 residues) expressed in HEK293 cells at 1 uM by Kinomescan method relative to control; assay type: cell-based
[8] = biological target: Serine/threonine-protein kinase ICK (Homo sapiens) (UniProt Q9UPZ9); assay: Binding affinity to wild-type human partial length ICK (M1 to P314 residues) expressed in HEK293 cells at 1 uM by Kinomescan method relative to control; assay type: cell-based
[9] = biological target: Ephrin type-B receptor 2 (Homo sapiens) (UniProt P29323); assay: Binding affinity to wild-type human partial length EPHB2 (I597 to L902 residues) expressed in Escherichia coli BL21 at 1 uM by Kinomescan method relative to control
[10] = biological target: Serine/threonine-protein kinase MRCK beta (Homo sapiens) (UniProt Q9Y5S2); assay: Binding affinity to wild-type human partial length MRCKB (L56 to S417 residues) expressed in Escherichia coli BL21 at 1 uM by Kinomescan method relative to control
[11] = biological target: Serine/threonine-protein kinase haspin (Homo sapiens) (UniProt Q8TF76); assay: Binding affinity to wild-type human partial length HASPIN (I452 to K798 residues) expressed in HEK293 cells at 1 uM by Kinomescan method relative to control; assay type: cell-based
[12] = biological target: Mitogen-activated protein kinase kinase kinase 3 (Homo sapiens) (UniProt Q99759); assay: Binding affinity to wild-type human partial length MAP3K3 (E320 to Y626 residues) expressed in HEK293 cells at 1 uM by Kinomescan method relative to control; assay type: cell-based
[13] = test system: ALK tyrosine kinase receptor (Homo sapiens), Q9UM73 [L1196M]; assay: Binding affinity to […] human partial length ALK L1196M mutant (I1088 to E1409 residues) expressed in HEK293 cells at 1 uM by Kinomescan method relative to control; assay type: cell-based
Chain of ALK tyrosine kinase receptor (Homo sapiens), Q9UM73 [L1196M] (Q9UM73 whole entry L1196M, looked up, the tested form may be a part): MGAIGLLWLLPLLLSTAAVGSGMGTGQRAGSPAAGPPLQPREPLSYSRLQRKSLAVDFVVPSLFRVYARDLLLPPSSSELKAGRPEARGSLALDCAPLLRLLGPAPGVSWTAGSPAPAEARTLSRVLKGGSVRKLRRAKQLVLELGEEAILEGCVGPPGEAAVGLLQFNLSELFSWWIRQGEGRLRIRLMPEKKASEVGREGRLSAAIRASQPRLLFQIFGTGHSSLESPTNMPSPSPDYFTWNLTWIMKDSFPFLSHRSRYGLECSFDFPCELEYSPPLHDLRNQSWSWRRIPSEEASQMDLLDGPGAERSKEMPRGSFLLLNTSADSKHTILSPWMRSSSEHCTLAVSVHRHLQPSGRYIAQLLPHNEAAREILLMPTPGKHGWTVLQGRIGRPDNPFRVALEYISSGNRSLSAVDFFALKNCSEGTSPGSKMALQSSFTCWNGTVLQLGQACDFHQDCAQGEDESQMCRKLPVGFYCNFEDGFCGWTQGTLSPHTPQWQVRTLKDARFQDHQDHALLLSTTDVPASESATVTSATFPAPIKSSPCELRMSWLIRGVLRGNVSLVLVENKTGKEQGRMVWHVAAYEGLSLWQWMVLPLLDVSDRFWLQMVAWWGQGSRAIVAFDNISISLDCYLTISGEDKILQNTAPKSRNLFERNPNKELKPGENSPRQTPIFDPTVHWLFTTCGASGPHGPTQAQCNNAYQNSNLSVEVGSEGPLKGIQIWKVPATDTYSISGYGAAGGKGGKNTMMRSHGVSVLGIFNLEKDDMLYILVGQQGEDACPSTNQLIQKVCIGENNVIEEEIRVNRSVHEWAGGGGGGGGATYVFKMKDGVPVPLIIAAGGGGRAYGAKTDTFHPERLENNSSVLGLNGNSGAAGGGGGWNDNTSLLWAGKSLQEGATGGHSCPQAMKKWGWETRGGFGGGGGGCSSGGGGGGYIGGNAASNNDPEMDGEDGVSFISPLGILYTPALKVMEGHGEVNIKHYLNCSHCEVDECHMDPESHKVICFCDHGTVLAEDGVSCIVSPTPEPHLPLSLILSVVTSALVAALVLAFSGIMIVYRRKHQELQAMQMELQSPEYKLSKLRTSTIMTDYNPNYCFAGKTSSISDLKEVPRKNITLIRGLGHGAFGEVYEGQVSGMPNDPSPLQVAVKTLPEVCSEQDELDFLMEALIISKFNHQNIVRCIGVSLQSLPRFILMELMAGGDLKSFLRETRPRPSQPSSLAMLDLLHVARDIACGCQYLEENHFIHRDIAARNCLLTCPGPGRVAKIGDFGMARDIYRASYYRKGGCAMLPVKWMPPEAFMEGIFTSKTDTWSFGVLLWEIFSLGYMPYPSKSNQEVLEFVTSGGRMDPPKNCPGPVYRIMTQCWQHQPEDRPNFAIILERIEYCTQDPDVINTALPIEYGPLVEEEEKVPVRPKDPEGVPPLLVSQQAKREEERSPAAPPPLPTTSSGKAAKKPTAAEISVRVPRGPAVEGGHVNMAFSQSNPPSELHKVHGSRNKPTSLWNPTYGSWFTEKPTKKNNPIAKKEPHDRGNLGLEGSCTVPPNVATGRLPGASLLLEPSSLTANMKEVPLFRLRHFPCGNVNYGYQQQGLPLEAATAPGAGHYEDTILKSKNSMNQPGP

[14] = biological target: Ribosomal protein S6 kinase alpha-1 (Homo sapiens) (UniProt Q15418); assay: Binding affinity to wild-type human partial length N-terminal RSK1 Kinase domain 1 (M1 to E388 residues) expressed in Escherichia coli BL21 at 1 uM by Kinomescan method relative to control
[15] = biological target: Serine/threonine-protein kinase PLK3 (Homo sapiens) (UniProt Q9H4B4); assay: Binding affinity to wild-type human partial length PLK3 (A42 to L334 residues) expressed in HEK293 cells at 1 uM by Kinomescan method relative to control; assay type: cell-based
[16] = biological target: Cyclin-dependent kinase 4/cyclin D1 (Homo sapiens) (UniProt P11802+P24385); assay: Binding affinity to wild-type human full length CDK4/cyclinD1 (M1 to E303 residues) expressed in HEK293 cells at 1 uM by Kinomescan method relative to control; assay type: cell-based
[17] = biological target: SRSF protein kinase 3 (Homo sapiens) (UniProt Q9UPE1); assay: Binding affinity to wild-type human partial length SRPK3 (P41 to P567 residues) expressed in Escherichia coli BL21 at 1 uM by Kinomescan method relative to control
Chain of SRSF protein kinase 3 (Homo sapiens) (Q9UPE1 whole entry, the tested form may be a part): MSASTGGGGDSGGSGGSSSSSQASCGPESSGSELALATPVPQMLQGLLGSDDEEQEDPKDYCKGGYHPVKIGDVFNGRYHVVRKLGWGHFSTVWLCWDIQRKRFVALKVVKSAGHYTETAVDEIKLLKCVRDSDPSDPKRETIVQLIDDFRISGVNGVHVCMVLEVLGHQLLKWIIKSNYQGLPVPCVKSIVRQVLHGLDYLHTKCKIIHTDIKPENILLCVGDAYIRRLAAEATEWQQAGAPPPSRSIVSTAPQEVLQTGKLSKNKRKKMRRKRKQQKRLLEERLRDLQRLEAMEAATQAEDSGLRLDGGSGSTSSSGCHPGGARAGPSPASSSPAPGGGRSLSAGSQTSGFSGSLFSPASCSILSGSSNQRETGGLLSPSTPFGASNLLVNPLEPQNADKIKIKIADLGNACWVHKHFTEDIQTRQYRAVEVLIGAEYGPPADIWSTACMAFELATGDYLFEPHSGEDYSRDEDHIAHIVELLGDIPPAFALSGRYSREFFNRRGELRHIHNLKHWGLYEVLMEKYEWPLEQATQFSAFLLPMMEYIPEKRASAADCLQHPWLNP

[18] = biological target: Fibroblast growth factor receptor 3 (Homo sapiens) (UniProt P22607); assay: Binding affinity to wild-type human partial length FGFR3 (R442 to S771 residues) expressed in Escherichia coli BL21 at 1 uM by Kinomescan method relative to control
Chain of Fibroblast growth factor receptor 3 (Homo sapiens) (P22607 23-806 limits assumed): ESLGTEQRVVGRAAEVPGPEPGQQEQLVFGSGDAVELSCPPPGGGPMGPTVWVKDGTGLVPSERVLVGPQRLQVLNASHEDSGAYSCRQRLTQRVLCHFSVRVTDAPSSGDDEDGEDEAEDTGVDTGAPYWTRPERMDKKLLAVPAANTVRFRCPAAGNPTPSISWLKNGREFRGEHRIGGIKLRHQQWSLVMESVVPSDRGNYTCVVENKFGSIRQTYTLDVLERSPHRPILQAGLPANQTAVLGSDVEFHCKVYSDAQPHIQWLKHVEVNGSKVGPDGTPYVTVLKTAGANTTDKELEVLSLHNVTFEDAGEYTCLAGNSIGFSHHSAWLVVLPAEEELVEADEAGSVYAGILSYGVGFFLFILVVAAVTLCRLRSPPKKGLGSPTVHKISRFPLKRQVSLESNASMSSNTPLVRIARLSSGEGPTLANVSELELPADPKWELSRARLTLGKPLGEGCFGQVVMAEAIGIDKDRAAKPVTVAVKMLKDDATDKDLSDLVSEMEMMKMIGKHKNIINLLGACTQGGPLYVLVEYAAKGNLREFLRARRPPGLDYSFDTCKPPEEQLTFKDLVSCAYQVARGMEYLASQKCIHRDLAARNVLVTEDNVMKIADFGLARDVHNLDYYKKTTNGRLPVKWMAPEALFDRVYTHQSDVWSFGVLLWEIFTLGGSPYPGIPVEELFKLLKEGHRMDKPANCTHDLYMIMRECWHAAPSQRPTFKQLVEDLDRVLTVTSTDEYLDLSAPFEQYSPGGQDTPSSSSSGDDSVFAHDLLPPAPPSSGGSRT

[19] = biological target: cAMP-dependent protein kinase catalytic subunit PRKX (Homo sapiens) (UniProt P51817); assay: Binding affinity to wild-type human partial length PRKX (M1 to F358 residues) expressed in Escherichia coli BL21 at 1 uM by Kinomescan method relative to control
[20] = biological target: MAP/microtubule affinity-regulating kinase 4 (Homo sapiens) (UniProt Q96L34); assay: Binding affinity to wild-type human partial length MARK4 (K29 to G340 residues) expressed in Escherichia coli BL21 at 1 uM by Kinomescan method relative to control
Chain of MAP/microtubule affinity-regulating kinase 4 (Homo sapiens) (Q96L34 whole entry, the tested form may be a part): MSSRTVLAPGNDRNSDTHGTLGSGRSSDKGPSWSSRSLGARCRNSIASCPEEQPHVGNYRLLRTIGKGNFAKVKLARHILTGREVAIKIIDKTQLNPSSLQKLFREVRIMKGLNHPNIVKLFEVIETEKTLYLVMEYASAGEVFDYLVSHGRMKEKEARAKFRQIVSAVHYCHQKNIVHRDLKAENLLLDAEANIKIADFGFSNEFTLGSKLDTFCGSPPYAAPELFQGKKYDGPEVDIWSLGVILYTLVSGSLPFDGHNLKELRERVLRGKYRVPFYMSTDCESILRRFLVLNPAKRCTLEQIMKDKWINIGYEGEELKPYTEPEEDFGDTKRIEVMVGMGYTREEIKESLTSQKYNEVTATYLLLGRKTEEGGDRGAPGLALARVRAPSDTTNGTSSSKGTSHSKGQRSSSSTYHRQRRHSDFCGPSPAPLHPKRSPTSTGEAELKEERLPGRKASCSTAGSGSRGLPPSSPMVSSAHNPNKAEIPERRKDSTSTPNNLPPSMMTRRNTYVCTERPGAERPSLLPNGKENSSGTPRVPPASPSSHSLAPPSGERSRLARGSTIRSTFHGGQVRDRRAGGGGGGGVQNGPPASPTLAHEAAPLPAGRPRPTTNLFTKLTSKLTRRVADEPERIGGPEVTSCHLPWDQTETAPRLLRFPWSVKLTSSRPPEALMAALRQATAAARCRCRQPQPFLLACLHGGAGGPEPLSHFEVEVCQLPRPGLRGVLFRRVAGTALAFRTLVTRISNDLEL

Chain of Phosphatidylinositol 4,5-bisphosphate 3-kinase catalytic subunit alpha isoform (Homo sapiens), P42336 [E545A] (P42336 whole entry E545A, the tested form may be a part, canonical isoform): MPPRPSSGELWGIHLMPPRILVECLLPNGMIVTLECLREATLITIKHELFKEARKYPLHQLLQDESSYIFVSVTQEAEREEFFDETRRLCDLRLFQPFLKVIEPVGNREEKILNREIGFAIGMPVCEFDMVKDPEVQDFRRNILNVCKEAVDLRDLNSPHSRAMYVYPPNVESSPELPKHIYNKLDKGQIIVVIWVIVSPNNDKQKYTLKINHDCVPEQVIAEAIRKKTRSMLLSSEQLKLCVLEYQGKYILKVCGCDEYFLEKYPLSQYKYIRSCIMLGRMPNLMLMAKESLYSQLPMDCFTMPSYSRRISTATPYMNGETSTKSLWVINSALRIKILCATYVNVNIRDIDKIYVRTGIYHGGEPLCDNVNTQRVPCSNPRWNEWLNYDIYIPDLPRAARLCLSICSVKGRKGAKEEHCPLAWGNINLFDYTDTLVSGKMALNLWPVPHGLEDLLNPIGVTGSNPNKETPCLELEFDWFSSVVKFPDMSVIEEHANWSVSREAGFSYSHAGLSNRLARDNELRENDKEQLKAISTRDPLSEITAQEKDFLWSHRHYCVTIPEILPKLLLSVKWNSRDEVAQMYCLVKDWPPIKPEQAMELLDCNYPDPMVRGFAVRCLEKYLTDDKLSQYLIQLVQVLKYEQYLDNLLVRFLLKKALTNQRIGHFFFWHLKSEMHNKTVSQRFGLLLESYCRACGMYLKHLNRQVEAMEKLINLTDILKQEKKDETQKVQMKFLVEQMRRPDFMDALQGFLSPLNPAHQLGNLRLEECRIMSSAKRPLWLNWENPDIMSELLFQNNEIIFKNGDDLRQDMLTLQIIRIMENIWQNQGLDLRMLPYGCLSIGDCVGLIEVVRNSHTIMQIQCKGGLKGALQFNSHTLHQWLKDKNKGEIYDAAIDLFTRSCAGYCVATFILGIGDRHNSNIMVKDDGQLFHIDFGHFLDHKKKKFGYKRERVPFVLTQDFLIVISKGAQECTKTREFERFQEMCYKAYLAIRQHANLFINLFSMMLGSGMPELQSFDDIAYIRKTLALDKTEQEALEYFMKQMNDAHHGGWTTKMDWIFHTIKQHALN

## C=CC(=O)Nc1ccc(C(=O)Nc2ccc(Nc3ncc4c(n3)N(C)c3ccc(C)cc3C(=O)N4C)cc2)cc1
[1]
  Activity: 78%
[2]
  Activity: 99%
Aurora kinase A
  IC50: 44 nM
Aurora kinase B
  Activity: 1.8%
[3]
  Activity: 100%
[4]
  Activity: 100%
[5]
  Activity: 98%
[6]
  Activity: 96%
[7]
  Activity: 100%
[8]
  Activity: 86%
[9]
  Activity: 96%
[10]
  Activity: 96%
[11]
  Activity: 100%
[12]
  Activity: 86%
[13]
  Activity: 94%
[14]
  Activity: 100%
[15]
  Activity: 91%
[16]
  Activity: 94%
[17]
  Activity: 100%
[18]
  Activity: 73%
[19]
  Activity: 100%
[20]
  Activity: 52%

## CCC(=O)Nc1ccc(C(=O)Nc2ccc(Nc3ncc4c(n3)N(C)c3ccc(C)cc3C(=O)N4C)cc2)cc1
[1]
  Activity: 93%
[2]
  Activity: 86%
Aurora kinase A
  IC50: 52 nM
Aurora kinase B
  Activity: 1.9%
[3]
  Activity: 100%
[4]
  Activity: 70%
[5]
  Activity: 79%
[6]
  Activity: 77%
[7]
  Activity: 45%
[8]
  Activity: 97%
[9]
  Activity: 93%
[10]
  Activity: 98%
[11]
  Activity: 100%
[12]
  Activity: 63%
[13]
  Activity: 96%
[14]
  Activity: 94%
[15]
  Activity: 83%
[16]
  Activity: 100%
[17]
  Activity: 100%
[18]
  Activity: 89%
[19]
  Activity: 80%
[20]
  Activity: 85%
